Results reported in ChEMBL document CHEMBL1140478, “Preparation and antitubercular activities of alkylated amino alcohols and their glycosylated derivatives” (Bioorg Med Chem, 2007).

How the values were obtained:
[1] = test system: Mycobacterium tuberculosis; assay: Antimycobacterial activity against Mycobacterium tuberculosis H37Rv by microplate alamar blue assay; assay type: functional
Summary of the method: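 M. tuberculosis H37Rv (ATCC 27294) exposed to decreasing compound concentrations in Middlebrook 7H9 medium. Growth read by Microplate Alamar Blue Assay. MIC taken as the lowest concentration that […]. Values are means of three separate experiments. Rifampicin at 1.0 µg/mL served as internal control.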

J774.A1 [2] = assay: Cytotoxicity against mouse […] cells at 0.5 ug/mL by MTT assay; assay type: cell-based
Summary of the method: (§1)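 Supernatants removed, cells given supplemented RPMI plus MTT (5 mg/mL) for 4 h at 37 °C, 5% CO2. Reaction stopped with acidic isopropanol (HCl), 10 min at room temperature, OD read at 570 nm. Proliferation and cytotoxicity calculated by formulae.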

J774.A1 [3] = assay: Cytotoxicity against mouse […] cells at 0.005 ug/mL by MTT assay; assay type: cell-based; summary of the method: as §1
[4] = Cell proliferation of mouse […] cells at 0.5 ug/mL by MTT assay; assay type: ADME, cell-based, J774.A1; conditions: J774A.1 cells, read-out: Activity; summary of the method: as §1
J774.A1 [5] = assay: Cytotoxicity against mouse […] cells at 0.05 ug/mL by MTT assay; assay type: cell-based; summary of the method: as §1
[6] = Cell proliferation of mouse […] cells at 0.05 ug/mL by MTT assay; assay type: ADME, cell-based, J774.A1; conditions: J774A.1 cells, read-out: Activity; summary of the method: as §1
[7] = Cell proliferation of mouse […] cells at 0.005 ug/mL by MTT assay; assay type: ADME, cell-based, J774.A1; conditions: J774A.1 cells, read-out: Activity; summary of the method: as §1

**Q.** Which MIC [1] does the source give for CCCCC(CC)CNCCO (stereo unspecified) here?
**A.** > 578 µM

**Q.** Which Activity (J774.A1 [2]) does the source give for CCCCCCCCCCCCNCCO here?
**A.** 21.3%

**Q.** What about the Activity (J774.A1 [3]) of the same molecule?
**A.** 12.1%

**Q.** And the viability at 0.5 ug/mL [4]?
**A.** 90.9%

**Q.** What about the Activity (J774.A1 [5]) of the same molecule?
**A.** 8.4%

**Q.** What about the viability at 0.05 ug/mL [6] of the same molecule?
**A.** 77.6%

**Q.** And the MIC [1]?
**A.** 27 µM

**Q.** What about the viability at 0.005 ug/mL [7] of the same molecule?
**A.** 92.7%

**Q.** With CCCCCCCCCCC(O)CNC[C@H]1O[C@@H]2OC(C)(C)O[C@@H]2[C@H]2OC(C)(C)O[C@H]21 (stereo partly specified) as the molecule, how does the MIC [1] read?
**A.** 28 µM

**Q.** With CCCCC(CC)CN(CCO)C[C@H]1O[C@@H]2OC(C)(C)O[C@@H]2[C@H]2OC(C)(C)O[C@H]21 (stereo partly specified) as the molecule, how does the MIC [1] read?
**A.** > 240 µM

**Q.** With CCCCCCCCCCN(CCO)C[C@H]1O[C@@H]2OC(C)(C)O[C@@H]2[C@H]2OC(C)(C)O[C@H]21 as the molecule, how does the MIC [1] read?
**A.** 225 µM

**Q.** Which Activity (J774.A1 [2]) does the source give for CCCCCCCCCCCCN(CCO)C[C@H]1O[C@@H]2OC(C)(C)O[C@@H]2[C@H]2OC(C)(C)O[C@H]21 here?
**A.** Not Active

**Q.** What about the Activity (J774.A1 [3]) of the same molecule?
**A.** Not Active

**Q.** What about the viability at 0.5 ug/mL [4] of the same molecule?
**A.** 96.6%

**Q.** What about the Activity (J774.A1 [5]) of the same molecule?
**A.** Not Active

**Q.** What about the viability at 0.05 ug/mL [6] of the same molecule?
**A.** 98.9%

**Q.** And the MIC [1]?
**A.** 6 µM

**Q.** And the viability at 0.005 ug/mL [7]?
**A.** 98.3%

**Q.** Which MIC [1] does the source give for CO[C@H]1/C=C/O[C@@]2(C)Oc3c(C)c(O)c4c(O)c(c(/C=N/N5CCN(C)CC5)c(O)c4c3C2=O)NC(=O)/C(C)=C\C=C\[C@H](C)[C@H](O)[C@@H](C)[C@@H](O)[C@@H](C)[C@H](OC(C)=O)[C@@H]1C [RIFAMPIN] here?
**A.** 1 µg/mL

**Q.** For CCCCCCCCCCNCCO, which MIC [1] is on record?
**A.** 248 µM

**Q.** With CCCCCCCCN(CCO)C[C@H]1O[C@@H]2OC(C)(C)O[C@@H]2[C@H]2OC(C)(C)O[C@H]21 as the molecule, how does the MIC [1] read?
**A.** 241 µM

**Q.** For CCCCCCCCCCCCCCNCCO [MYRALACT], which MIC [1] is on record?
**A.** 51 µM

**Q.** Which MIC [1] does the source give for CCCCCCCCCCCCCCCCNCCO here?
**A.** 46 µM

**Q.** For CCCCCCCCNCCO, which MIC [1] is on record?
**A.** 578 µM

**Q.** Which Activity (J774.A1 [2]) does the source give for CCCCCCCCCCCCCCCCN(CCO)C[C@H]1O[C@@H]2OC(C)(C)O[C@@H]2[C@H]2OC(C)(C)O[C@H]21 here?
**A.** 17.4%

**Q.** What about the Activity (J774.A1 [3]) of the same molecule?
**A.** 10.6%

**Q.** What about the viability at 0.5 ug/mL [4] of the same molecule?
**A.** 149%

**Q.** What about the Activity (J774.A1 [5]) of the same molecule?
**A.** 16.3%

**Q.** What about the MIC [1] of the same molecule?
**A.** 11 µM

**Q.** What about the viability at 0.005 ug/mL [7] of the same molecule?
**A.** 104%

**Q.** Which Activity (J774.A1 [2]) does the source give for CCCCCCCCCCCCCCN(CCO)C[C@H]1O[C@@H]2OC(C)(C)O[C@@H]2[C@H]2OC(C)(C)O[C@H]21 here?
**A.** Not Active

**Q.** What about the Activity (J774.A1 [3]) of the same molecule?
**A.** Not Active

**Q.** And the viability at 0.5 ug/mL [4]?
**A.** 118%

**Q.** And the Activity (J774.A1 [5])?
**A.** Not Active

**Q.** What about the viability at 0.05 ug/mL [6] of the same molecule?
**A.** 135%

**Q.** What about the MIC [1] of the same molecule?
**A.** 12 µM

**Q.** What about the viability at 0.005 ug/mL [7] of the same molecule?
**A.** 113%

**Q.** With CC[C@@H](CO)NCCN[C@@H](CC)CO [ETHAMBUTOL] as the molecule, how does the MIC [1] read?
**A.** 3.25 µg/mL

**Q.** Which results are given for CCCCCCCCCCC(O)CN (stereo unspecified)?
**A.** Activity (J774.A1 [2]): 31.1%; Activity (J774.A1 [3]): Not Active; viability at 0.5 ug/mL [4]: 96.4%; Activity (J774.A1 [5]): Not Active; viability at 0.05 ug/mL [6]: 112%; MIC [1]: 15 µM; viability at 0.005 ug/mL [7]: 110%

**Q.** Which MIC [1] does the source give for NNC(=O)c1ccncc1 [ISONIAZID] here?
**A.** 0.2 µg/mL
